According to ChEMBL document CHEMBL1208724, “A new group of oxime carbamates as reversible inhibitors of fatty acid amide hydrolase” (Bioorg Med Chem Lett, 2010):
Blank lines part the entries; values can stand above or below the compound they belong to. Activity calls are given as the source filed them. No cut-off for these calls is given here.

Assays:
[1] = target: T1, Fatty-acid amide hydrolase 1 (Mus musculus, UniProt O08914); assay: Inhibition of mouse brain FAAH assessed as conversion of [3H-ethanolamine]AEA to [3H]ethanolamine by scintillation counting
T1 sequence (O08914 whole entry): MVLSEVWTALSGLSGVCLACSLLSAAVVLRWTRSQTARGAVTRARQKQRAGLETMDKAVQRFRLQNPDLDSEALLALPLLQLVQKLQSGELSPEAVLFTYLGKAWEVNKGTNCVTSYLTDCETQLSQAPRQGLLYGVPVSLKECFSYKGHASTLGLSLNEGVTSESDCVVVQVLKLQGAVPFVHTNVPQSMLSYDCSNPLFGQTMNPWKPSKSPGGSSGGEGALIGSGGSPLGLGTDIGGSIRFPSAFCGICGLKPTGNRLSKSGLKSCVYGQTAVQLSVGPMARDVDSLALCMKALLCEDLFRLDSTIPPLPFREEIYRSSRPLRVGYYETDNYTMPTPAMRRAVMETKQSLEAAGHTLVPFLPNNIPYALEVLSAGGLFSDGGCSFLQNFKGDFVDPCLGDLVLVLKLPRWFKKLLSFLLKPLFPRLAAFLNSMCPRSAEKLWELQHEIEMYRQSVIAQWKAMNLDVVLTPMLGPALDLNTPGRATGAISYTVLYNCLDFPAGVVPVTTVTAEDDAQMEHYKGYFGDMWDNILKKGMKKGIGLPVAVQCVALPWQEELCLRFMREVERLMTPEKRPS

[2] = target: Fatty-acid amide hydrolase 1 (Mus musculus) (UniProt O08914); assay: Inhibition of mouse brain FAAH assessed as residual activity
Summary of the method: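 FAAH was pre-incubated 20 min with an excess of inhibitor, then dialyzed 18 h at 4 °C against 20 mM Tris–HCl (pH 7.0). Residual activity was assayed before and after dialysis and compared with untreated controls. In a separate run, enzyme was pre-incubated with inhibitor at room temperature for 0–60 min before substrate turnover was measured. Values are means ± S.D. of three independent experiments.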

Cannabinoid receptor 1 = Cannabinoid receptor 1 (Mus musculus, UniProt P47746); assay: Inhibition of mouse brain CB1 receptor
Cannabinoid receptor 2 = Cannabinoid receptor 2 (Mus musculus, UniProt P47936); assay: Inhibition of mouse brain CB2 receptor
[3] = target: Transient receptor potential cation channel subfamily V member 1 (Mus musculus, UniProt Q704Y3); assay: Inhibition of mouse TRPV1 receptor
[4] = Inhibition of mouse brain AMT
[5] = target: N-acyl-phosphatidylethanolamine-hydrolyzing phospholipase D (Mus musculus, UniProt Q8BH82); assay: Inhibition of mouse NAPEPLD
Adenosine receptor A1 = Adenosine receptor A1 (Homo sapiens, UniProt P30542); assay: Displacement of [3H]DPCPX from human recombinant A1 receptor expressed in CHO cells; format: cell-based
Adenosine receptor A2a = Adenosine receptor A2a (Homo sapiens, UniProt P29274); assay: Displacement of [3H]CGS21680 from human recombinant A2A receptor expressed in HEK293 cells; format: cell-based
Adenosine receptor A3 = Adenosine receptor A3 (Homo sapiens, UniProt P0DMS8); assay: Displacement of [3H]AB-MECA from human recombinant A3 receptor expressed in HEK293 cells; format: cell-based
[6] = target: Adrenergic receptor alpha-1 (Rattus norvegicus, UniProt P15823+P23944+P43140); assay: Displacement of [3H]prazosine from alpha1 receptor in rat cerebral cortex; format: tissue-based
[7] = target: Adrenergic receptor alpha-2 (Rattus norvegicus, UniProt P22086+P19328+P22909); assay: Displacement of [3H][…] from alpha2 receptor in rat cerebral cortex; format: tissue-based
[8] = target: Beta-1 adrenergic receptor (Homo sapiens, UniProt P08588); assay: Displacement of [3H](-)CGP 12177 from human recombinant beta-1 receptor expressed in HEK293 cells; format: cell-based
[9] = target: Beta-2 adrenergic receptor (Homo sapiens, UniProt P07550); assay: Displacement of [3H](-)CGP 12177 from human recombinant beta2 receptor expressed in CHO cells; format: cell-based
Chain of Beta-2 adrenergic receptor (P07550 whole entry): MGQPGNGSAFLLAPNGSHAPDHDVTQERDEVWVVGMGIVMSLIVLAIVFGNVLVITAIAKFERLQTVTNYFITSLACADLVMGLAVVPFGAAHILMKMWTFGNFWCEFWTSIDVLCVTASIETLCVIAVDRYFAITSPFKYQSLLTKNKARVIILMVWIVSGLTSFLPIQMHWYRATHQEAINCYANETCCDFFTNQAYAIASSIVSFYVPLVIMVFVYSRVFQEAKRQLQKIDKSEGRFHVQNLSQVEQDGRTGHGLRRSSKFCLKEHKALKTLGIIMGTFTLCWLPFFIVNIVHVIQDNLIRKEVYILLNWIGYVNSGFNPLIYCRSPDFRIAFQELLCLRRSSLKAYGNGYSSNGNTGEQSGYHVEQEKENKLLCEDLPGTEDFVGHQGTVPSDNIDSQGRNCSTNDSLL

[10] = target: Type-1 angiotensin II receptor (Homo sapiens, UniProt P30556); assay: Displacement of [125I][Sar1,Ile8]-AT II from human recombinant AT1 receptor expressed in HEK293 cells; format: cell-based
[11] = Displacement of [3H]flunitrazepam from BZD receptor in rat cerebral cortex; format: tissue-based
B2 bradykinin receptor = B2 bradykinin receptor (Homo sapiens, UniProt P30411); assay: Displacement of [3H]bradykinin from human recombinant bradykinin B2 receptor expressed in CHO cells; format: cell-based
[12] = target: Cholecystokinin receptor type A (Homo sapiens, UniProt P32238); assay: Displacement of [125I]CCK-8 from human recombinant CCKA receptor expressed in CHO cells; format: cell-based
D(1A) dopamine receptor = D(1A) dopamine receptor (Homo sapiens, UniProt P21728); assay: Displacement of [3H]SCH 23390 from human recombinant dopamine D1 receptor expressed in CHO cells; format: cell-based
Chain of D(1A) dopamine receptor (P21728 whole entry): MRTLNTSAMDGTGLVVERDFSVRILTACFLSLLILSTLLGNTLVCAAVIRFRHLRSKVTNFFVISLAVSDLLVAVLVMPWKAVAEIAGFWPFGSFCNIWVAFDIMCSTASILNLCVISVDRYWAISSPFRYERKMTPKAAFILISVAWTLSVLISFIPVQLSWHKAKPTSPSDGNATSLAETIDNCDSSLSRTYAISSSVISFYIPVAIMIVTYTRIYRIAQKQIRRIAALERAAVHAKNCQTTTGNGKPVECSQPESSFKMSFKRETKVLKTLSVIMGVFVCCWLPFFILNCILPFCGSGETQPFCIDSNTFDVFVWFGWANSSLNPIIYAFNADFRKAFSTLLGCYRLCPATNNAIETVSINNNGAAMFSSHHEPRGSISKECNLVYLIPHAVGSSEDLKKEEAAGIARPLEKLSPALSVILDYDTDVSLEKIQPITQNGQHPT

D(2) dopamine receptor = D(2) dopamine receptor (Homo sapiens, UniProt P14416); assay: Displacement of [3H]spiperone from human recombinant dopamine D2S receptor expressed in HEK293 cells; format: cell-based
Endothelin-1 receptor = Endothelin-1 receptor (Homo sapiens, UniProt P25101); assay: Displacement of [125I]endothelin-1 from human recombinant ETA receptor expressed in CHO cells; format: cell-based
[13] = Displacement of [3H]GABA from GABA receptor in rat cerebral cortex; format: tissue-based
Galanin receptor type 2 = Galanin receptor type 2 (Homo sapiens, UniProt O43603); assay: Displacement of [125I]Galanin from human recombinant GAL2 receptor expressed in CHO cells; format: cell-based
[14] = target: C-X-C chemokine receptor type 2 (Homo sapiens, UniProt P25025); assay: Displacement of [125I]IL-8 from human recombinant CXCR2 receptor expressed in HEK293 cells; format: cell-based
[15] = target: C-C chemokine receptor type 1 (Homo sapiens, UniProt P32246); assay: Displacement of [125I]MIP-1a from human recombinant CCR1 receptor expressed in HEK293 cells; format: cell-based
Chain of C-C chemokine receptor type 1 (P32246 whole entry): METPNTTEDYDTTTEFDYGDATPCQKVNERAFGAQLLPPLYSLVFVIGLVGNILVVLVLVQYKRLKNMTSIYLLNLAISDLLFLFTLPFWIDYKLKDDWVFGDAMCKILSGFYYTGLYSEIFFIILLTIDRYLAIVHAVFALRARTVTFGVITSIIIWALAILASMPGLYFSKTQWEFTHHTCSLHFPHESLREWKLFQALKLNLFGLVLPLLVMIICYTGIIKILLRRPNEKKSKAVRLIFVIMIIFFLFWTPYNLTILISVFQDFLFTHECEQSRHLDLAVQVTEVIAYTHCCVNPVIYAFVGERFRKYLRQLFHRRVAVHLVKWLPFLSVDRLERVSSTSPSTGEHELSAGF

Histamine H1 receptor = Histamine H1 receptor (Homo sapiens, UniProt P35367); assay: Displacement of [3H]pyrilamine from human recombinant histamine H1 receptor expressed in HEK293 cells; format: cell-based
Histamine H2 receptor = Histamine H2 receptor (Homo sapiens, UniProt P25021); assay: Displacement of [125I]APT from human recombinant histamine H2 receptor expressed in CHO cells; format: cell-based
Melanocortin receptor 4 = Melanocortin receptor 4 (Homo sapiens, UniProt P32245); assay: Displacement of [125I]NDP-a-MSH from human recombinant MC4 receptor expressed in CHO cells; format: cell-based
Chain of Melanocortin receptor 4 (P32245 whole entry): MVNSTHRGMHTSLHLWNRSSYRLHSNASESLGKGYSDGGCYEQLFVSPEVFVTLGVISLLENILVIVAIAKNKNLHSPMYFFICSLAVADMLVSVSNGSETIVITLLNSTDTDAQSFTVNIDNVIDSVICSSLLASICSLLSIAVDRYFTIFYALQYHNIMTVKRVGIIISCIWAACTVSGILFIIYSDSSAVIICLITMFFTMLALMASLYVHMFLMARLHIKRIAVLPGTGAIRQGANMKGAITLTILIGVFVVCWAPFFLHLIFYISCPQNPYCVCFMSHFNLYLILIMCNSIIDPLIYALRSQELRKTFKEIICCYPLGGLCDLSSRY

[16] = target: Melatonin receptor type 1A (Homo sapiens, UniProt P48039); assay: Displacement of [125I]2-iodomelatonin from human recombinant MT1 receptor expressed in CHO cells; format: cell-based
[17] = target: Muscarinic acetylcholine receptor M1 (Homo sapiens, UniProt P11229); assay: Displacement of [3H]pirenzepine from human recombinant muscarinic M1 receptor expressed in CHO cells; format: cell-based
[18] = target: Muscarinic acetylcholine receptor M2 (Homo sapiens, UniProt P08172); assay: Displacement of [3H]AF-DX 384 from human recombinant muscarinic M2 receptor expressed in CHO cells; format: cell-based
[19] = target: Muscarinic acetylcholine receptor M3 (Homo sapiens, UniProt P20309); assay: Displacement of [3H]4-DAMP from human recombinant muscarinic M3 receptor expressed in CHO cells; format: cell-based
Substance-K receptor = Substance-K receptor (Homo sapiens, UniProt P21452); assay: Displacement of [125I]NKA from human recombinant NK2 receptor expressed in CHO cells; format: cell-based
Chain of Substance-K receptor (P21452 whole entry): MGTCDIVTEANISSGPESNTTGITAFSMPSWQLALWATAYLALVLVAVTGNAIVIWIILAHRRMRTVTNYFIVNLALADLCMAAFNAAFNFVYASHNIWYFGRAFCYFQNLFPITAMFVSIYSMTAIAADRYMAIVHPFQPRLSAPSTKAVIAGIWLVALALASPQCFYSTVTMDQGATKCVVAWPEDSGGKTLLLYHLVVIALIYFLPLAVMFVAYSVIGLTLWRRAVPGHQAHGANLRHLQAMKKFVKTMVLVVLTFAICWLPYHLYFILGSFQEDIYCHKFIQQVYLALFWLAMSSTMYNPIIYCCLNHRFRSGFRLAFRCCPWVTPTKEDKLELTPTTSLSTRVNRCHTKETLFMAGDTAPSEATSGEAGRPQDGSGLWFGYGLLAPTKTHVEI

Neuromedin-K receptor = Neuromedin-K receptor (Homo sapiens, UniProt P29371); assay: Displacement of [3H]SR 142801 from human recombinant NK3 receptor expressed in CHO cells; format: cell-based
Chain of Neuromedin-K receptor (P29371 whole entry): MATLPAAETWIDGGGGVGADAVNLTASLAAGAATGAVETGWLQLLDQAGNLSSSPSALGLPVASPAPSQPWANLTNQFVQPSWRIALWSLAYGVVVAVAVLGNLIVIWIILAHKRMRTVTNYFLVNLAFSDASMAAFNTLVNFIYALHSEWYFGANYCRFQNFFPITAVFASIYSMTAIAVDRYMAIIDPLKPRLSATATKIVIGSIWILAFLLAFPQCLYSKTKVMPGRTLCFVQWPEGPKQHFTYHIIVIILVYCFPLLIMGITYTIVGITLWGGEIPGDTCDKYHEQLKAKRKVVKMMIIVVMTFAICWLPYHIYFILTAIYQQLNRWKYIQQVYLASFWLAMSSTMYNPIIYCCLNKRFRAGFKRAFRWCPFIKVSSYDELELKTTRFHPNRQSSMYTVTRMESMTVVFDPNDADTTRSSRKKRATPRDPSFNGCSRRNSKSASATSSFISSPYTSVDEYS

[20] = target: Neuropeptide Y receptor type 1 (Homo sapiens, UniProt P25929); assay: Displacement of [125I]peptide YY from human recombinant Y1 receptor expressed in […] cell
[21] = target: Neuropeptide Y receptor type 2 (Homo sapiens, UniProt P49146); assay: Displacement of [125I]peptide YY from human recombinant Y2 receptor expressed in KAN-TS cells; format: cell-based
Chain of Neuropeptide Y receptor type 2 (P49146 whole entry): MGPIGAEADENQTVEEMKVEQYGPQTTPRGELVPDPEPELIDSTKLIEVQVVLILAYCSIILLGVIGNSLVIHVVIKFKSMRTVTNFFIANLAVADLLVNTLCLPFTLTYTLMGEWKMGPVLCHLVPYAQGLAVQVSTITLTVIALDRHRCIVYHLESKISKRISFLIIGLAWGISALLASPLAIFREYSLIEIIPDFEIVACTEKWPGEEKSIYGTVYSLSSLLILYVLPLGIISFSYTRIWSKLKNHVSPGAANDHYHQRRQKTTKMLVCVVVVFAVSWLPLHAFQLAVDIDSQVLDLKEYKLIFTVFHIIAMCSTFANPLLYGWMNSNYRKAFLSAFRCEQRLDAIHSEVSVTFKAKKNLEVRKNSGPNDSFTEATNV

[22] = target: Neurotensin receptor type 1 (Homo sapiens, UniProt P30989); assay: Displacement of [125I]Tyr3-neurotensin from human recombinant NT1 receptor expressed in H recombinant CHO cells; format: cell-based
[23] = Displacement of [3H]DADLE from human recombinant delta 2 opioid receptor expressed in CHO cells; format: cell-based
[24] = target: Kappa-type opioid receptor (Rattus norvegicus, UniProt P34975); assay: Displacement of [3H]U69593 from rat recombinant kappa opioid receptor expressed in CHO cells; format: cell-based
Mu-type opioid receptor = Mu-type opioid receptor (Homo sapiens, UniProt P35372); assay: Displacement of [3H]DAMGO from human recombinant mu opioid receptor expressed in HEK293 cells; format: cell-based
Nociceptin receptor = Nociceptin receptor (Homo sapiens, UniProt P41146); assay: Displacement of [3H]nociceptin from human recombinant ORL1 receptor expressed in H recombinant HEK293 cells; format: cell-based
Thromboxane A2 receptor = Thromboxane A2 receptor (Homo sapiens, UniProt P21731); assay: Displacement of [3H]SQ 29548 from human recombinant TXA2 receptor expressed in HEK293 cells; format: cell-based
[25] = target: 5-hydroxytryptamine receptor 1A (Homo sapiens, UniProt P08908); assay: Displacement of [3H]8-OH-DPAT from human recombinant 5HT1A receptor expressed in HEK293 cells; format: cell-based
[26] = target: 5-hydroxytryptamine receptor 1B (Rattus norvegicus, UniProt P28564); assay: Displacement of [125I]CYP from 5HT1B receptor expressed in rat cerebral cortex; format: tissue-based
Chain of 5-hydroxytryptamine receptor 1B (P28564 whole entry): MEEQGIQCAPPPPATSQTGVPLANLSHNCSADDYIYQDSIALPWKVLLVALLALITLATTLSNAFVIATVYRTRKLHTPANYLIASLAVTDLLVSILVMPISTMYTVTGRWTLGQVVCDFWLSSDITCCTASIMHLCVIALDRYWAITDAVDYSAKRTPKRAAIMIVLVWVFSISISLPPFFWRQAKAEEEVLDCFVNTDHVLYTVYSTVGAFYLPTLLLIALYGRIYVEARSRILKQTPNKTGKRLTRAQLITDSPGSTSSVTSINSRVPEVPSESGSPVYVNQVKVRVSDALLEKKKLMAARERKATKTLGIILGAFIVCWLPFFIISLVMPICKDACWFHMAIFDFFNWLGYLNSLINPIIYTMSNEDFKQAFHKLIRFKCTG

[27] = target: 5-hydroxytryptamine receptor 2A (Homo sapiens, UniProt P28223); assay: Displacement of [3H]Ketanserin from human recombinant 5HT2A receptor expressed in HEK293 cells; format: cell-based
[28] = target: 5-hydroxytryptamine receptor 3A (Homo sapiens, UniProt P46098); assay: Displacement of [3H]BRL 43694 from human recombinant 5HT3 receptor expressed in CHO cells; format: cell-based
Chain of 5-hydroxytryptamine receptor 3A (P46098 whole entry): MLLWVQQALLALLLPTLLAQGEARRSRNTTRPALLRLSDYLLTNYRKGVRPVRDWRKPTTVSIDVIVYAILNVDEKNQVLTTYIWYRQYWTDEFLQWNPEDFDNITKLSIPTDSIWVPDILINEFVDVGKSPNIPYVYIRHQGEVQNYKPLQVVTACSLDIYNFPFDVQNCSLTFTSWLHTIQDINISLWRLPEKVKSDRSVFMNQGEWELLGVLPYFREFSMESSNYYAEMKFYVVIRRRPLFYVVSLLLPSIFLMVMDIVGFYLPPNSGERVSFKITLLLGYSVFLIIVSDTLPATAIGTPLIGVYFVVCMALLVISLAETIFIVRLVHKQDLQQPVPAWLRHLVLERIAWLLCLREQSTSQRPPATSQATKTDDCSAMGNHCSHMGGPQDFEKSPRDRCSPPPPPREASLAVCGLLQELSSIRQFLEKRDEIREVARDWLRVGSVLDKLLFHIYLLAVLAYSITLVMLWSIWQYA

[29] = target: 5-hydroxytryptamine receptor 5A (Homo sapiens, UniProt P47898); assay: Displacement of [3H]LSD from human recombinant 5HT5A receptor expressed in CHO cells; format: cell-based
[30] = target: 5-hydroxytryptamine receptor 6 (Homo sapiens, UniProt P50406); assay: Displacement of [3H]LSD from human recombinant 5HT6 receptor expressed in CHO cells; format: cell-based
[31] = target: 5-hydroxytryptamine receptor 7 (Homo sapiens, UniProt P34969); assay: Displacement of [3H]LSD from human recombinant 5HT7 receptor expressed in CHO cells; format: cell-based
Chain of 5-hydroxytryptamine receptor 7 (P34969 whole entry): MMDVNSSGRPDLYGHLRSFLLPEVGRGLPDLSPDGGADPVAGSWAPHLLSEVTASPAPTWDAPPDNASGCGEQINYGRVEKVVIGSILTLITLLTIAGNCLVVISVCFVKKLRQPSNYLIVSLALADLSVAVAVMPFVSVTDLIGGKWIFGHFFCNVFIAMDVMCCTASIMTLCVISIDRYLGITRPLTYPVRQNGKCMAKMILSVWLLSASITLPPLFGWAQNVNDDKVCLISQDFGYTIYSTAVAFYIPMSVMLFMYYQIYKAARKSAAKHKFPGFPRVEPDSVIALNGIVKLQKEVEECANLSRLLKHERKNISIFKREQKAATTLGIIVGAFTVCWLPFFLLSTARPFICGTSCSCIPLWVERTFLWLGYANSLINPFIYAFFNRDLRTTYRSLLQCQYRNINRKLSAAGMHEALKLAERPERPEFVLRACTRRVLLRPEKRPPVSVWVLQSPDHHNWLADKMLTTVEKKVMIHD

[32] = Displacement of [125I]Tyr11-somatostatin-14 from human recombinant sst receptor expressed in AtT-20 cells; format: cell-based; conditions: att20
[33] = Displacement of [125I]VIP from human recombinant VIP receptor expressed in H recombinant CHO cells; format: cell-based
Vasopressin V1a receptor = Vasopressin V1a receptor (Homo sapiens, UniProt P37288); assay: Displacement of [3H]AVP from human recombinant V1a receptor expressed in H recombinant CHO cells; format: cell-based
[34] = target: Voltage-gated L-type calcium channel (Rattus norvegicus, UniProt P22002+Q02485+P27732); assay: Displacement of [3H](-)D 888 from L-type calcium channel in rat cerebral cortex; format: tissue-based
[35] = target: Small conductance calcium-activated potassium channel protein 1 (Rattus norvegicus, UniProt P70606); assay: Displacement of [125I]apamin from SK+Ca channel in rat cerebral cortex; format: tissue-based
[36] = target: Sodium-dependent dopamine transporter (Homo sapiens, UniProt Q01959); assay: Displacement of [3H]BTCP from human recombinant dopamine transporter expressed in CHO cells; format: cell-based
[37] = target: Sodium-dependent serotonin transporter (Homo sapiens, UniProt P31645); assay: Displacement of [3H]imipramine from human recombinant 5HT transporter expressed in CHO cells; format: cell-based
Chain of Sodium-dependent serotonin transporter (P31645 whole entry): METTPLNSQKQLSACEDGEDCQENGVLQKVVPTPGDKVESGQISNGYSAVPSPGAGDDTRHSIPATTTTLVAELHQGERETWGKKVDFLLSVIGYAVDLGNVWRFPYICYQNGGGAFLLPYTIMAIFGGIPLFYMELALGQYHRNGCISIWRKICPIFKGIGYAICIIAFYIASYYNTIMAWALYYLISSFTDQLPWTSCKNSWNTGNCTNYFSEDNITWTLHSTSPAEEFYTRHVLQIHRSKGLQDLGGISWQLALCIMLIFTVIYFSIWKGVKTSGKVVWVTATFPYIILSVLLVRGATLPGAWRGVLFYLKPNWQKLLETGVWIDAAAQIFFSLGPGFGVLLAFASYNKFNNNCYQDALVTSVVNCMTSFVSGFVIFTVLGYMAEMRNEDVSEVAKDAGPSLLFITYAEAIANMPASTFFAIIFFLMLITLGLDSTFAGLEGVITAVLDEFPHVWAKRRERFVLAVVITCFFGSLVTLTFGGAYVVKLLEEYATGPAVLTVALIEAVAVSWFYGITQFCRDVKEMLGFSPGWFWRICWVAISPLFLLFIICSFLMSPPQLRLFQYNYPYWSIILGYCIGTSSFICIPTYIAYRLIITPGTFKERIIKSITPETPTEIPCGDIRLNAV

Compound: C/C(=N\OC(=O)Nc1ccccc1)c1cccc(-c2cccs2)c1
IC50 [1]: 0.008 µM
inhibition [2]: Active
IC50 (Cannabinoid receptor 1): > 10 µM
IC50 (Cannabinoid receptor 2): 10 µM
IC50 [3]: > 10 µM
IC50 [4]: 0.1 µM
IC50 [5]: > 10 µM
IC50 (Adenosine receptor A1): > 10 µM
IC50 (Adenosine receptor A2a): > 10 µM
IC50 (Adenosine receptor A3): 1 µM
IC50 [6]: > 10 µM
IC50 [7]: > 10 µM
IC50 [8]: > 10 µM
IC50 [9]: > 10 µM
IC50 [10]: > 10 µM
IC50 [11]: 1 µM
IC50 (B2 bradykinin receptor): > 10 µM
IC50 [12]: 1 µM
IC50 (D(1A) dopamine receptor): > 10 µM
IC50 (D(2) dopamine receptor): > 10 µM
IC50 (Endothelin-1 receptor): > 10 µM
IC50 [13]: > 10 µM
IC50 (Galanin receptor type 2): > 10 µM
IC50 [14]: > 10 µM
IC50 [15]: > 10 µM
IC50 (Histamine H1 receptor): > 10 µM
IC50 (Histamine H2 receptor): > 10 µM
IC50 (Melanocortin receptor 4): > 10 µM
IC50 [16]: > 10 µM
IC50 [17]: > 10 µM
IC50 [18]: > 10 µM
IC50 [19]: > 10 µM
IC50 (Substance-K receptor): > 10 µM
IC50 (Neuromedin-K receptor): > 10 µM
IC50 [20]: > 10 µM
IC50 [21]: > 10 µM
IC50 [22]: > 10 µM
IC50 [23]: 1 µM
IC50 [24]: > 10 µM
IC50 (Mu-type opioid receptor): > 10 µM
IC50 (Nociceptin receptor): > 10 µM
IC50 (Thromboxane A2 receptor): > 10 µM
IC50 [25]: 1 µM
IC50 [26]: > 10 µM
IC50 [27]: > 10 µM
IC50 [28]: > 10 µM
IC50 [29]: 1 µM
IC50 [30]: > 10 µM
IC50 [31]: > 10 µM
IC50 [32]: > 10 µM
IC50 [33]: > 10 µM
IC50 (Vasopressin V1a receptor): > 10 µM
IC50 [34]: > 10 µM
IC50 [35]: > 10 µM
IC50 [36]: > 10 µM
IC50 [37]: > 10 µM

Compound: C/C(=N\OC(=O)NCCCCCc1ccccc1)c1cccc(-c2ccccc2)c1
IC50 [1]: 0.1 µM

Results, then the compound that gave them:

IC50 [1]: 0.084 µM
Compound: C/C(=N\OC(=O)Nc1ccccc1)c1cccc(-c2cccc(C(N)=O)c2)c1

IC50 [1]: 0.01 µM
Compound: C/C(=N\OC(=O)Nc1cccc2ccccc12)c1cccc(-c2ccccc2)c1

IC50 [1]: 0.2 µM
Compound: C/C(=N\OC(=O)Nc1ccccc1)c1ccc(-c2cccs2)cc1
